Measured values taken from paper PMC5667346 (Theranostics, 2017).
Ends that are not written are not given here.

Tests used:
[1] = test system: bacterial colony count in CLP-induced septic mice; assay: Bacterial count in peritoneal fluid and blood of CLP-operated mice; format: in vivo, mouse; conditions: 500 μg/kg i.v. 12 h after CLP, count at 24 h after CLP, n=10
Procedure, shortened: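 Polymicrobial sepsis was induced by cecal ligation and puncture (CLP). Mice received the test compound at 500 μg/kg i.v. 12 h after CLP, with untreated CLP mice as comparators. Bacterial loads in peritoneal fluid and blood were determined by counting colonies, with n = 10 per group. Data are mean ± SD from three independent experiments on different days, analysed by Mann-Whitney U test versus CLP only.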

DLS assay = format: physicochemical; conditions: 2 mg/mL in 10 mM PBS, 20°C
[2] = Pharmacokinetic analysis, terminal elimination half-life after i.v. injection; format: in vivo; conditions: male ICR mice, i.v. 500 μg/kg

PEG5K-KSLW: KSLW mono-PEGylated at the N-terminal amine with monomethoxy PEG-ALD, MW 5,000 Da ({mPEG 5 kDa}-KKVVFWVKFK)
Decrease of bacterial colony count in the blood [1]: 90% | Decrease of bacterial colony count in the peritoneal fluid [1]: 70% | Percentage polydispersity (%Pd), DLS (DLS assay): 23.3% | Average hydrodynamic diameter (DLS) (DLS assay; filtered 0.22 μm, three repeats with 10 subruns): 4.2 nm | In vivo half-life relative to that of KSLW [2]: > 10 fold
